Columns and labels:
Rattus norvegicus [1] = organism: Rattus norvegicus; test: Organ distribution of [18F]ACF radiolabeled compound in rat heart after 2 min; type: ADME, organism-based; conditions: in vivo
How it was run: (§1)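 Rats, three per time point, under ether anesthesia; 30 μCi tracer in 0.2 mL saline injected into femoral vein. Sacrificed by cardiac excision under ether at 2, 30, 60, 120 or 240 min. Organs removed, weighed and counted; % dose/organ calculated against counts of 1% of initial dose counted at the same time. Average of three rats ± SD.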

Rattus norvegicus [2] = organism: Rattus norvegicus; test: Regional brain distribution of [18F]ACF radiolabeled compound in rat cortex after 30 min; type: ADME, organism-based; conditions: in vivo, 0.5 h
How it was run: (§2)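 Rats (three per group) under ether anesthesia got 30 μCi tracer in 0.2 mL saline into the femoral vein and were killed by cardiac excision at the stated time. Cortex, striatum, hippocampus, cerebellum, hypothalamus and the rest of brain were dissected, weighed and gamma counted. %dose/g was taken against counts of a diluted initial dose. Regional ratios are each region's %dose/g over cerebellum's. Mean ± SD.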

Rattus norvegicus [3] = organism: Rattus norvegicus; test: Ratio of regional brain distribution of [18F]-ACF radiolabeled compound in rat remainder to that of cerebellum after 30 min; type: ADME, organism-based; conditions: in vivo, 0.5 h; how it was run: as §2
Rattus norvegicus [4] = organism: Rattus norvegicus; test: Organ distribution of [18F]ACF radiolabeled compound in rat brain after 2 min; type: ADME, organism-based; conditions: in vivo; how it was run: as §1
Rattus norvegicus [5] = organism: Rattus norvegicus; test: Regional brain distribution of [18F]ACF radiolabeled compound in rat striatum after 120 min; type: ADME, organism-based; conditions: in vivo, 2 h
How it was run: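 Rats (3 per group) under ether anaesthesia received 30 μCi tracer in 0.2 mL saline into the femoral vein. Killed by cardiac excision under ether at the set time. Striatum and other brain regions dissected, weighed and gamma-counted. % dose/g calculated against counts of a diluted 1% initial-dose standard. Values given as average ± SD of three rats.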

Rattus norvegicus [6] = organism: Rattus norvegicus; test: Organ distribution of [18F]-ACF radiolabeled compound in rat bone after 240 min; type: ADME, organism-based, Bone element; conditions: in vivo, 4 h
How it was run: (§3)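 Under ether anesthesia, 30 μCi no-carrier-added tracer in 0.2 mL saline injected into the femoral vein. Rats killed by cardiac excision at the stated time. Organs were removed, weighed and counted; % dose/organ was calculated against counts of a 1% initial-dose standard. Three rats per time, average ± SD.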

Rattus norvegicus [7] = organism: Rattus norvegicus; test: Ratio of regional brain distribution of [18F]ACF radiolabeled compound in rat cerebellum to that of cerebellum after 240 min; type: ADME, organism-based; conditions: in vivo, 4 h; how it was run: as §2
Rattus norvegicus [8] = test: Effect of pretreatment with […] with a dose of 2 mg/kg (i.v.) on specific binding of [18F]ACF in rat brain hippocampus; type: ADME, organism-based; design: dose 2 mg/kg, route intravenous; conditions: in vivo, iv
How it was run: (§4)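 Rats pretreated iv with drug (2 mg/kg) or saline 5 min before iv [18F]ACF (50 μCi). Sacrificed 1 h after tracer. Brain regions were dissected, weighed and counted, and % dose/g was calculated against a diluted initial dose. Drug-treated rats were compared with saline controls by ANOVA/Dunnett's test (p<0.05). Three rats per point, average ± SD.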

Rattus norvegicus [9] = organism: Rattus norvegicus; test: Ratio of regional brain distribution of [18F]-ACF radiolabeled compound in rat hypothalamus to that of cerebellum after 30 min; type: ADME, organism-based; conditions: in vivo, 0.5 h; how it was run: as §2
Rattus norvegicus [10] = test: Ratio of effect of pretreatment with (+)-McN5652 with a dose of 2 mg/kg (i.v.) on specific binding of [18F]ACF in rat brain cortex to that of cerebellum; type: ADME, organism-based; design: dose 2 mg/kg, route intravenous; conditions: in vivo, iv
How it was run: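 Rats (three per point) pretreated iv with competing drug at 2 mg/kg or saline (control) 5 min before iv [18F]ACF (50 μCi). At 1 h post tracer, brain regions (cortex, striatum, hippocampus, cerebellum, hypothalamus, remainder) dissected, weighed, counted as % dose/g and expressed as ratio to cerebellum. Average ± SD; ANOVA with Dunnett's test vs saline controls, p < 0.05.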

Rattus norvegicus [11] = organism: Rattus norvegicus; test: Regional brain distribution of [18F]ACF radiolabeled compound in rat cortex after 60 min; type: ADME, organism-based; conditions: in vivo, 1 h; how it was run: as §2
Rattus norvegicus [12] = organism: Rattus norvegicus; test: Organ distribution of [18F]-ACF radiolabeled compound in rat liver after 30 min; type: ADME, organism-based; conditions: in vivo, 0.5 h; how it was run: as §3
Rattus norvegicus [13] = test: Effect of pretreatment with (+)-McN5652 with a dose of 2 mg/kg (i.v.) on specific binding of [18F]ACF in rat brain cortex; type: ADME, organism-based; design: dose 2 mg/kg, route intravenous; conditions: in vivo, iv; how it was run: as §4
Rattus norvegicus [14] = organism: Rattus norvegicus; test: Organ distribution of [18F]ACF radiolabeled compound in rat blood after 60 min; type: ADME, organism-based; conditions: in vivo, 1 h; how it was run: as §1
Rattus norvegicus [15] = organism: Rattus norvegicus; test: Ratio of regional brain distribution of [18F]-ACF radiolabeled compound in rat remainder to that of cerebellum after 2 min; type: ADME, organism-based; conditions: in vivo; how it was run: as §2
Rattus norvegicus [16] = organism: Rattus norvegicus; test: Ratio of regional brain distribution of [18F]-ACF radiolabeled compound in rat cerebellum to that of cerebellum after 2 min; type: ADME, organism-based; conditions: in vivo
How it was run: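 Rats, three per time point, given 30 μCi tracer in 0.2 mL saline into femoral vein under ether anesthesia; killed at 2, 30, 60, 120 or 240 min. Cortex, striatum, hippocampus, cerebellum, hypothalamus and rest of brain dissected, weighed, counted; % dose/g against diluted initial dose, then each region divided by cerebellum. Average of three rats ± SD.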

Rattus norvegicus [17] = organism: Rattus norvegicus; test: Ratio of regional brain distribution of [18F]ACF radiolabeled compound in rat remainder to that of cerebellum after 60 min; type: ADME, organism-based; conditions: in vivo, 1 h; how it was run: as §2
Rattus norvegicus [18] = organism: Rattus norvegicus; test: Regional brain distribution of [18F]-ACF radiolabeled compound in rat remainder (rest of brain) after 30 min; type: ADME, organism-based; conditions: in vivo, 0.5 h; how it was run: as §2
Rattus norvegicus [19] = organism: Rattus norvegicus; test: Organ distribution of [18F]-ACF radiolabeled compound in rat brain after 30 min; type: ADME, organism-based; conditions: in vivo, 0.5 h; how it was run: as §3
Rattus norvegicus [20] = organism: Rattus norvegicus; test: Regional brain distribution of [18F]-ACF radiolabeled compound in rat hippocampus after 30 min; type: ADME, organism-based; conditions: in vivo, 0.5 h; how it was run: as §2
Rattus norvegicus [21] = organism: Rattus norvegicus; test: Regional brain distribution of [18F]ACF radiolabeled compound in rat hippocampus after 60 min; type: ADME, organism-based; conditions: in vivo, 1 h; how it was run: as §2
Rattus norvegicus [22] = test: Effect of pretreatment with (+)-McN5652 with a dose of 2 mg/kg (i.v.) on specific binding of [18F]ACF in rat brain remainder; dose/g; type: ADME, organism-based; design: dose 2 mg/kg, route intravenous; conditions: in vivo, iv; how it was run: as §4
Rattus norvegicus [23] = test: Effect of pretreatment with methylphenidate with a dose of 2 mg/kg (i.v.) on specific binding of [18F]-ACF in rat brain remainder; type: ADME, organism-based; design: dose 2 mg/kg, route intravenous; conditions: in vivo, iv; how it was run: as §4
Rattus norvegicus [24] = organism: Rattus norvegicus; test: Organ distribution of [18F]-ACF radiolabeled compound in rat lung after 240 min; type: ADME, organism-based; conditions: in vivo, 4 h; how it was run: as §3
Rattus norvegicus [25] = test: Effect of pretreatment with methylphenidate with a dose of 2 mg/kg (i.v.) on specific binding of [18F]ACF in rat brain hippocampus; type: ADME, organism-based; design: dose 2 mg/kg, route intravenous; conditions: in vivo, iv; how it was run: as §4
Rattus norvegicus [26] = organism: Rattus norvegicus; test: Organ distribution of [18F]ACF radiolabeled compound in rat heart after 60 min; type: ADME, organism-based; conditions: in vivo, 1 h; how it was run: as §1
Rattus norvegicus [27] = organism: Rattus norvegicus; test: Organ distribution of [18F]-ACF radiolabeled compound in rat kidney after 240 min; type: ADME, organism-based; conditions: in vivo, 4 h; how it was run: as §3
Rattus norvegicus [28] = organism: Rattus norvegicus; test: Regional brain distribution of [18F]ACF radiolabeled compound in rat striatum after 60 min; type: ADME, organism-based; conditions: in vivo, 1 h
How it was run: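 Rats, three per group, under ether anaesthesia, given 30 μCi no-carrier-added tracer in 0.2 mL saline into the femoral vein. They were killed at the stated time by cardiac excision under ether. Striatum and other brain regions were dissected, weighed and counted. %dose/g was calculated against counts of 1% of the injected dose, as mean ± SD of three rats.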

Rattus norvegicus [29] = organism: Rattus norvegicus; test: Organ distribution of [18F]ACF radiolabeled compound in rat blood after 2 min; type: ADME, organism-based; conditions: in vivo; how it was run: as §1
Rattus norvegicus [30] = organism: Rattus norvegicus; test: Organ distribution of [18F]-ACF radiolabeled compound in rat liver after 120 min; type: ADME, organism-based; conditions: in vivo, 2 h; how it was run: as §3
Rattus norvegicus [31] = test: Effect of pretreatment with methylphenidate with a dose of 2 mg/kg (i.v.) on specific binding of [18F]ACF in rat brain cerebellum; dose/g; type: ADME, organism-based; design: dose 2 mg/kg, route intravenous; conditions: in vivo, iv; how it was run: as §4
Rattus norvegicus [32] = organism: Rattus norvegicus; test: Ratio of regional brain distribution of [18F]-ACF radiolabeled compound in rat hypothalamus to that of cerebellum after 2 min; type: ADME, organism-based; conditions: in vivo; how it was run: as §2
Rattus norvegicus [33] = organism: Rattus norvegicus; test: Regional brain distribution of [18F]-ACF radiolabeled compound in rat striatum after 240 min; type: ADME, organism-based; conditions: in vivo, 4 h; how it was run: as §2

CN(C)Cc1ccccc1Sc1cc(F)c(Cl)cc1N
Dose/g (Rattus norvegicus [1]): 1.69 % dose/organ
Dose/g (Rattus norvegicus [2]): 0.62%
Ratio (Rattus norvegicus [3]): 1.8
Dose/g (Rattus norvegicus [4]): 3.27 % dose/organ
Dose/g (Rattus norvegicus [5]): 0.15%
Dose/g (Rattus norvegicus [6]): 0.27 % dose/organ
Ratio (Rattus norvegicus [7]): 1
Dose/g (Rattus norvegicus [8]): 0.46%
Ratio (Rattus norvegicus [9]): 2.29
Ratio (Rattus norvegicus [10]): 1.43
Dose/g (Rattus norvegicus [11]): 0.33%
Dose/g (Rattus norvegicus [12]): 15.2 % dose/organ
Dose/g (Rattus norvegicus [13]): 0.24%
Dose/g (Rattus norvegicus [14]): 4.65%
Ratio (Rattus norvegicus [15]): 1.32
Ratio (Rattus norvegicus [16]): 1
Ratio (Rattus norvegicus [17]): 2.56
Dose/g (Rattus norvegicus [18]): 0.67%
Dose/g (Rattus norvegicus [19]): 1.28 % dose/organ
Dose/g (Rattus norvegicus [20]): 0.7%
Dose/g (Rattus norvegicus [21]): 0.45%
Dose/g (Rattus norvegicus [22]): 0.23%
Dose/g (Rattus norvegicus [23]): 0.38%
Dose/g (Rattus norvegicus [24]): 0.15 % dose/organ
Dose/g (Rattus norvegicus [25]): 0.43%
Dose/g (Rattus norvegicus [26]): 0.11 % dose/organ
Dose/g (Rattus norvegicus [27]): 0.51 % dose/organ
Dose/g (Rattus norvegicus [28]): 0.45%
Dose/g (Rattus norvegicus [29]): 6.56 % dose/organ
Dose/g (Rattus norvegicus [30]): 5.9 % dose/organ
Dose/g (Rattus norvegicus [31]): 0.17%
Ratio (Rattus norvegicus [32]): 1.37
Dose/g (Rattus norvegicus [33]): 0.05%
